Columns and labels:
Type in all cases: functional
Rattus norvegicus [1] = species on record: Rattus norvegicus; assay: Percentage of basal lactate efflux before starting the drug perfusion (1 min) with average basal level 689+/-103 pmol/min
Rattus norvegicus [2] = species on record: Rattus norvegicus; assay: Percentage of basal lactate efflux before starting the drug perfusion (15 min) with average basal level 689+/-103 pmol/min
Outline: (§1)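 Rat striatal microdialysis via U-shaped cellulose-membrane cannula, Ringer perfusion. Once lactate efflux stabilized, test compound perfused as 10 mM solution in Ringer for 15–150 min. Dialysate mixed on-line with lactate dehydrogenase (5 mg/mL) and 0.5 mM NAD+ in carbonate buffer pH 9.5. NADH formed was separated by C18 HPLC (0.05 M phosphate, pH 6.8) and detected electrochemically at 650 mV. Samples injected every 5 min. Change expressed as % of basal. At least duplicate experiments.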

Rattus norvegicus [3] = species on record: Rattus norvegicus; assay: (§2) Percentage of basal lactate efflux before starting the drug perfusion (150 min) with average basal level 689+/-103 pmol/min; outline: as §1
Rattus norvegicus [4] = species on record: Rattus norvegicus; assay: as §2; remark: listed apart in the source

SMILES | Basal (Rattus norvegicus [1]) | Basal (Rattus norvegicus [2]) | other results
C[n+]1ccc(-c2ccccc2)cc1 | 210% | 280% | –
C[n+]1ccccc1-c1ccccc1 | – | 160% | –
C[n+]1cccc2ccccc21 | – | 190% | Basal (Rattus norvegicus [3]): 200%
Cc1ccccc1-c1cc[n+](C)cc1 | 155% | – | –
Cc1ccc(-[n+]2ccc(C)cc2)cc1 | 180% | 230% | –
Cc1cc(-c2ccccc2)cc[n+]1C | 200% | – | –
C[n+]1ccc(C(C)(C)C)cc1 | – | 106% | –
C[n+]1ccc(-c2ccccc2)nc1 | – | 102% | –
C[n+]1cccc(-c2ccccc2)c1 | – | 240% | –
c1ccc2c(c1)CCNC2 [1,2,3,4-TETRAHYDROISOQUINOLINE] | – | – | Basal (Rattus norvegicus [4]): 98%

Reference: ChEMBL document CHEMBL1125076, “In vivo intracerebral microdialysis studies in rats of MPP+ analogues and related charged species” (1990)
